Reference: ChEMBL document CHEMBL1145444, “Mechanism-based thrombin inhibitors: design, synthesis, and molecular docking of a new selective 2-oxo-2H-1-benzopyran derivative” (J Med Chem, 2007)
One block for each molecule: values may come before it.

How the values were obtained:
[1] = biological target: Prothrombin (Homo sapiens) (UniProt P00734); assay: Inhibition of thrombin assessed as residual activity at 100 uM after 10 min
How it was run: (§1)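 Isolated, purified thrombin was incubated with inhibitor for 10 min, then its proteolytic activity was measured. Screening used 100 µM inhibitor, with lower concentrations for potent compounds. Values are reported as percentage of residual enzyme activity.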

Homo sapiens [2] = species: Homo sapiens; assay: Selectivity for thrombin over alpha chymotrypsin
How it was run: (§2)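 Inactivation rate constant (k_i) and K_I were determined by one of two methods depending on the protease. In the progress-curve method, inhibitor competes with a chromogenic substrate. In the preincubation method, enzyme and inhibitor are incubated first and remaining activity is sampled at regular time intervals. k_i/K_I serves as the potency index, and selectivity is taken as the ratio of k_i/K_I between proteases.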

[3] = biological target: Prothrombin (Homo sapiens) (UniProt P00734); assay: Ratio of kcat for thrombin to Ki for thrombin
How it was run: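 Partition ratio is the ratio of product released per inactivation event, calculated as k_cat/k_i, on thrombin.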

[4] = biological target: Prothrombin (Homo sapiens) (UniProt P00734); assay: Inhibition of thrombin assessed as residual activity at 2 uM after 10 min; how it was run: as §1
[5] = biological target: Prothrombin (Homo sapiens) (UniProt P00734); assay: Ratio of Ki for thrombin to K(inactivation) for thrombin; how it was run: as §2
[6] = biological target: Prothrombin (Homo sapiens) (UniProt P00734); assay: Inhibition of thrombin assessed as residual activity at 10 uM after 10 min; how it was run: as §1
Homo sapiens [7] = species: Homo sapiens; assay: Ratio of Ki for alpha chymotrypsin to K(inactivation) for alpha chymotrypsin; how it was run: as §2

Activity [1]: 91%
Compound: O=C(Nc1cc(Cl)ccc1Cl)c1cc2cc(CCl)ccc2oc1=O

Ratio (Homo sapiens [2]): 0.01
partition ratio kcat/ki [3]: 2.8
Compound: O=C(Oc1cccc(Cl)c1)c1cc2cc(CCl)ccc2oc1=O

Activity [1]: 110%
Compound: O=C(Nc1cc(Cl)ccc1O)c1cc2cc(CCl)ccc2oc1=O

Activity [1]: 60%
Compound: Nc1ccc(Cl)cc1OC(=O)c1cc2cc(CCl)ccc2oc1=O

Activity [1]: 103%
Compound: O=C(OCc1cc(Cl)ccc1Cl)c1cc2cc(CCl)ccc2oc1=O

Activity [1]: 90%
Compound: O=C(Oc1cccc(Cl)c1)c1cc2cc(Oc3ccccc3)ccc2oc1=O

Activity [1]: 95%
Compound: CCOC(=O)COc1ccc(Cl)cc1COC(=O)c1cc2cc(CCl)ccc2oc1=O

Ratio (Homo sapiens [2]): 0.13
partition ratio kcat/ki [3]: 1.8
Compound: O=C(Oc1cc(Cl)ccc1Cl)c1cc2cc(CCl)ccc2oc1=O

Activity [4]: 11%
Ratio (Homo sapiens [2]): 5
partition ratio kcat/ki [3]: 13.5
Ratio [5]: 3460 M⁻¹ s⁻¹
Activity [6]: 3%
Ratio (Homo sapiens [7]): 755 M⁻¹ s⁻¹
Compound: CCNC(=O)COc1ccc(Cl)cc1OC(=O)c1cc2cc(CCl)ccc2oc1=O

Activity [1]: 94%
Compound: O=C(Oc1cc(Cl)ccc1Cl)c1cc2cc(Oc3ccccc3)ccc2oc1=O

Activity [1]: 101%
Compound: O=C(OCc1cc(Cl)ccc1O)c1cc2cc(CCl)ccc2oc1=O
